Screens as filed in PubChem.
In the library only some 4% were active in any assay of this set; here they are far more common.
hERG rescue: hERG rescue from dofetilide block, primary screen, cell-based, CHO-hERG, FluxOR thallium flux, dofetilide IC70; dofetilide IC70 present; hit rate 0.51% among 310,000; activation (rescue from dofetilide block), less the hit threshold, % at 10 µM; AID 1511, 2009; Voltage-gated inwardly rectifying potassium channel KCNH2 (Homo sapiens), Q12809;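 active means activation above the mean of controls blocked by dofetilide plus 5 SD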;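 further: thallium influx through hERG after potassium depolarization seen as dye fluorescence rise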
KCNK3 block: human KCNK3 channel inhibitors, primary screen, CHO cells, FluxOR thallium flux, B-score; Potassium channel subfamily K member 3 (Homo sapiens), O14649; FluxOR fluorescence; stronger effect = lower value; B-score at 10 µM; hit rate 0.84% among 340,000; AID 602410, 2012;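 active means B-score under library mean minus 4 SD, starting fluorescence ratio at most library mean plus 5 SD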;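 further: more negative B-score means stronger inhibition of thallium flux through KCNK3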
KCNK9 inh: KCNK9 potassium channel inhibitors, primary screen, HEK293 cells, thallium flux. FluxOR thallium flux fluorescence; stronger effect = lower value. B-score at 10 µM. hit rate 1.2% among 310,000;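 active means ratio B-score over 3 SD below the library mean, with starting fluorescence within 5 SD of its mean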;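 further: negative B-score means less thallium flux so channel inhibition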
PHOSPHO1 inh: PubChem AID 1565; Phosphoethanolamine/phosphocholine phosphatase (Homo sapiens), Q8TCT1; recombinant PHOSPHO1, absorbance phosphatase assay; inhibition, % at 13.3 µM; hit rate 1.1% among 290,000; in the data active means inhibition above about 60%
Target sequence (Q8TCT1 whole entry, looked up): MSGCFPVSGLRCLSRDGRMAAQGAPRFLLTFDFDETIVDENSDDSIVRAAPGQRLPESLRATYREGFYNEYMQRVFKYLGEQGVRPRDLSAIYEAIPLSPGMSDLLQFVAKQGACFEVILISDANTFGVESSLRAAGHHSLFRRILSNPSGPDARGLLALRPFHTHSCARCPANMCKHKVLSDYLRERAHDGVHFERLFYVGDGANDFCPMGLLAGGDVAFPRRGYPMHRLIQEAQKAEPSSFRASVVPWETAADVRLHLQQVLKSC
KCNQ1 block: inhibitors of human KCNQ1 channel, primary screen, cell-based, thallium flux, high-throughput | CHO-K1 KCNQ1, FluxOR thallium flux fluorescence; stronger effect = higher value | B-score at 10 µM | hit rate 1.3% among 310,000 | AID 2642, 2010;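 active means compounds whose thallium flux B-score, printed positive for inhibition, exceeds three library SD while starting fluorescence stays within three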;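 further: channel opened by potassium depolarization with thallium stimulus after 20 min compound exposure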
KCNQ1 act: potentiators or activators of KCNQ1 channel, primary screen, cell-based, thallium flux, high-throughput; Potassium voltage-gated channel subfamily KQT member 1 (Homo sapiens), P51787; CHO-K1 KCNQ1, thallium flux FluxOR fluorescence; stronger effect = higher value; B-score at 10 µM; hit rate 0.35% among 310,000;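 active means fluorescence ratio B-score, a plate-corrected score, at least three library SD, with initial intensity B-score within 5 SD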
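Assay system: CHO-K1 cells stably expressing KCNQ1; Medium: assay buffer with matched DMSO; Also added: K+/Tl+ depolarizing stimulus; Dosing: single dose; Timing: dye 90 min, compound 20 min, room temperature; Measured by: kinetic FluxOR thallium fluorescence, 10-s 1-Hz baseline, 110-s post-stimulus read; Read-out: peak-minus-minimum fluorescence over initial fluorescence, negative-control normalized, B-scored.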
An asterisk follows results filed as active; i = inactive; nt = no result given.

SMILES | hERG rescue | KCNK3 block | KCNK9 inh | PHOSPHO1 inh | KCNQ1 block | KCNQ1 act
C1=CC2=NC34CCCCC3CC3=C(CCCC3)N4C2=CC1=NC1CCCCC1 (stereo unspecified) | -17.2 | i | i | nt | 7* | i
COc1ccc(NC(=O)Nc2cc(C)ccc2F)cc1 | 5.1* | i | i | 8.2 | i | i
CC(=O)c1c(C)[nH]c(C(=O)OCC(=O)Nc2ccc(C)cc2[N+](=O)[O-])c1C | -10.5 | i | i | -4.0 | 6* | i
CCc1ccc2[nH]c(=O)c(C3C(C#N)=C(N)Oc4c3ccc3cccnc43)cc2c1 (stereo unspecified) | -9.0 | i | i | 88.9* | i | i
Cc1cccc2cc3c(N)c(C#N)sc3nc12 | -13.3 | i | i | 63.7* | i | i
CN1CCN(C(=O)C2(NC(=O)Nc3cccc(F)c3)CCCCC2)CC1 | -7.8 | i | i | 0.1 | i | i
Cc1ccc(NC(=O)CSc2n[nH]c(N)n2)cc1S(=O)(=O)N1CCOCC1 | -13.7 | i | i | 20.3 | i | i
N#C/C(=C\c1cccnc1)C(=O)Nc1cccc(Cl)c1 | 8.5* | i | i | -7.7 | i | i
Brc1ccc2ncnc(NCc3ccccc3)c2c1 | -9.9 | i | i | 5.5 | i | i
CC1(C)Cc2c(C#N)c(SCCO)nc(N3CCOCC3)c2CO1 | -10.6 | i | i | 6.9 | i | i
CN(C)c1ccc(C(=S)N2CCN(c3ccccc3)CC2)cc1 | -6.7 | i | i | 2.8 | i | i
CCCCC(=O)Nc1ccc(C(=O)N(CC)c2ccccc2C)cc1 | -13.1 | i | i | 65.8* | i | i
Cc1cc(C)[n+]2n1C(=O)C(c1ccccc1)=C2[O-] | -0.4 | i | i | 32.6 | i | i
CCOC(=O)Cn1c(-c2ccc(OC)cc2)c(-c2ccc(OC)cc2)nnc1=O | -10.7 | i | i | nt | i | i
CCOc1cc(C(C(=O)NCC2CCCO2)N(C(=O)Cn2nnc3ccccc32)c2ccc(NC(C)=O)cc2)ccc1O (stereo unspecified) | -6.5 | i | i | 18.7 | i | i
OC1(c2ccccc2F)CCN(Cc2nnc(-c3ccccc3)o2)CC1 | -2.7 | i | i | 8.9 | i | i
Cn1c(CNC(=O)c2ccccc2F)nnc1SCc1nc2ccccc2c(=O)[nH]1 | 6.8* | nt | i | 41.1 | i | i
Cc1c2c(nc3ccccc13)CC(C)(C)CC2=O | -11.8 | i | i | 8.2 | i | i
COc1ccc(S(=O)(=O)N2CCC(NC(=O)Nc3ccc(C)cc3)CC2)cc1 | -9.5 | i | i | 60.5* | i | i
C[N+]1(CCOS(=O)C23CC4CC(CC(C4)C2)C3)CCOCC1 (stereo unspecified) | -2.3 | i | i | 81.0* | i | i
COCCN(CCOC)C(=O)c1cc2sc3ccccc3c2s1 | -3.5 | i | i | -6.8 | i | i
CN(Cc1cnn(C)c1)C(=O)C1CCC(=O)N(Cc2cccc(C(F)(F)F)c2)C1 (stereo unspecified) | 4.5 | i | i | 27.4 | i | i
O=C(c1cccc2c1-c1ccccc1C2)N1CCCCC1 | -4.9 | i | i | 19.1 | i | i
COc1ccc(Br)cc1CN(C)C(C)C(=O)Nc1cc([N+](=O)[O-])ccc1OC (stereo unspecified) | -4.9 | i | i | -29.4 | i | i
COCc1ccc(-c2c(-c3cccc(OC)c3)sc3ccc(OC)cc23)cc1 | nt | i | nt | nt | nt | nt
Cc1ccc([N+](=O)[O-])c2c1C(N1CC(C)OC(C)C1)C(C)(C)O2 (stereo unspecified) | 5.4* | i | i | 7.3 | i | i
O=C(NC(=S)N(CC1CCC1)CC1CCCO1)c1cccc([N+](=O)[O-])c1 (stereo unspecified) | 7.9* | i | i | 24.0 | i | 16*
CCCCCCc1cc2cc(-c3nnc(-c4cc(OC)c(OC)c(OC)c4)o3)c(=O)oc2cc1O | -9.7 | nt | i | 4.9 | 15* | i
